Key:
Format in all cases: functional
ACHN = assay: Cytotoxicity against human ACHN cells assessed as cell growth at 10 uM after 48 hrs by sulforhodamine B assay; conditions: read-out: Activity
Procedure, shortened: (§1)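 NCI-60 five-dose screen. Cells were grown in RPMI 1640 with 5% FBS and 2 mM L-glutamine, plated at 5000–40,000 cells/well and preincubated for 24 h. Time-zero plates were TCA-fixed. DMSO-solubilized drug was added at five concentrations (10-fold or ½-log serial dilutions) for 48 h at 37 °C, 5% CO2. Cells were TCA-fixed, stained with 0.4% SRB and read at 515 nm. Percent growth used time-zero, control and test absorbances.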

CCRF-CEM [1] = assay: Cytotoxicity against human CCRF-CEM cells assessed as cell growth at 10 uM after 48 hrs by sulforhodamine B assay; conditions: read-out: Activity; procedure, shortened: as §1
SW-620 [2] = assay: Growth inhibition of human SW620 cells after 48 hrs by sulforhodamine B assay; conditions: SW-620, 48 h
Procedure, shortened: (§2)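 NCI 60-cell screen, five-dose mode. Cells grown in RPMI 1640 with 5% FBS and 2 mM L-glutamine and plated at 5000-40,000 cells/well according to doubling time. After 24 h preincubation, a Tz plate was TCA-fixed. Five concentrations (10-fold or 1/2 log dilutions) were applied for 48 h at 37 °C. SRB staining read at 515 nm. IC50 taken from [(Ti-Tz)/(C-Tz)]×100 = 50.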

NCI-H460 [3] = assay: Cytotoxicity against human NCI-H460 cells assessed as cell growth at 100 nM after 48 hrs by sulforhodamine B assay; conditions: NCI-H460, 48 h, read-out: Activity
BT-549 [4] = assay: Cytotoxicity against human BT549 cells assessed as cell growth at 10 uM after 48 hrs by sulforhodamine B assay; conditions: BT-549, 48 h, read-out: Activity; procedure, shortened: as §1
HOP-62 = assay: Cytotoxicity against human HOP62 cells assessed as cell growth at 1 uM after 48 hrs by sulforhodamine B assay; conditions: HOP-62, 48 h, read-out: Activity
PC-3 = assay: Growth inhibition of human PC3 cells after 48 hrs by sulforhodamine B assay; conditions: PC-3, 48 h; procedure, shortened: as §2
NCI/ADR-RES = assay: Cytotoxicity against human NCI/ADR-RES cells assessed as cell growth at 0.001 uM after 48 hrs by sulforhodamine B assay; conditions: read-out: Activity
LOX IMVI [5] = assay: Cytotoxicity against human LOXIMVI cells assessed as cell growth at 0.001 uM after 48 hrs by sulforhodamine B assay; conditions: read-out: Activity
NCI-H322M = assay: Cytotoxicity against human NCI-H322M cells assessed as cell growth at 10 uM; conditions: read-out: Activity
Procedure, shortened: (§3)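 NCI-60 screen: cells grown in RPMI 1640 with 5% FBS and 2 mM L-glutamine, plated at 5000–40,000 cells/well according to doubling time, and preincubated 24 h at 37 °C, 5% CO2. The single 10 µM dose (DMSO stock) was added, then incubated 48 h. Cells were TCA-fixed and stained with 0.4% SRB, read at 515 nm, and growth % calculated against time-zero and control plates.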

BT-549 [6] = assay: Cytotoxicity against human BT549 cells assessed as cell growth at 10 uM; conditions: read-out: Activity
Procedure, shortened: (§4)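 Single-dose NCI-60 screen at 10 µM. Cells were grown in RPMI 1640 with 5% FBS and 2 mM L-glutamine, then treated for 48 h at 37 °C. Protein was measured by SRB staining with absorbance at 515 nm. Percentage growth was recorded, and inhibition percentage was calculated as 100 minus growth percentage.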

UACC-62 = assay: Growth inhibition of human UACC62 cells after 48 hrs by sulforhodamine B assay; conditions: UACC-62, 48 h; procedure, shortened: as §2
M14 [7] = assay: Growth inhibition of human M14 cells after 48 hrs by sulforhodamine B assay; conditions: M14, 48 h; procedure, shortened: as §2
A498 [8] = assay: Cytotoxicity against human A498 cells assessed as cell growth at 10 uM after 48 hrs by sulforhodamine B assay; conditions: A498, 48 h, read-out: Activity; procedure, shortened: as §1
UACC-257 = assay: Cytotoxicity against human UACC257 cells assessed as cell growth at 1 uM after 48 hrs by sulforhodamine B assay; conditions: UACC-257, 48 h, read-out: Activity
DU-145 = assay: Cytotoxicity against human DU145 cells assessed as cell growth at 10 uM; conditions: read-out: Activity; procedure, shortened: as §4
NCI-H460 [9] = assay: Cytotoxicity against human NCI-H460 cells assessed as cell growth at 0.01 uM after 48 hrs by sulforhodamine B assay; conditions: NCI-H460, 48 h, read-out: Activity
SNB-75 = assay: Cytotoxicity against human SNB75 cells assessed as cell growth at 100 nM after 48 hrs by sulforhodamine B assay; conditions: SNB-75, 48 h, read-out: Activity
SR = assay: Cytotoxicity against human SR cells assessed as cell growth at 10 uM; conditions: read-out: Activity; procedure, shortened: as §3
Malme-3M = assay: Cytotoxicity against human MALME-3M cells assessed as cell growth at 10 uM; conditions: read-out: Activity; procedure, shortened: as §3
OVCAR-8 [10] = assay: Cytotoxicity against human OVCAR8 cells assessed as cell growth at 10 uM after 48 hrs by sulforhodamine B assay; conditions: OVCAR-8, 48 h, read-out: Activity
HCT-15 = assay: Cytotoxicity against human HCT15 cells assessed as cell growth at 10 uM after 48 hrs by sulforhodamine B assay; conditions: HCT-15, 48 h, read-out: Activity
M14 [11] = assay: Cytotoxicity against human M14 cells assessed as cell growth at 100 nM after 48 hrs by sulforhodamine B assay; conditions: M14, 48 h, read-out: Activity
LOX IMVI [12] = assay: Cytotoxicity against human LOXIMVI cells assessed as cell growth at 1 uM after 48 hrs by sulforhodamine B assay; conditions: read-out: Activity
OVCAR-8 [13] = assay: Cytotoxicity against human OVCAR8 cells assessed as cell growth at 0.01 uM after 48 hrs by sulforhodamine B assay; conditions: OVCAR-8, 48 h, read-out: Activity
NCI-H522 = assay: Cytotoxicity against human NCI-H522 cells assessed as cell growth at 0.001 uM after 48 hrs by sulforhodamine B assay; conditions: NCI-H522, 48 h, read-out: Activity
NCI-H460 [14] = assay: Cytotoxicity against human NCI-H460 cells assessed as cell growth at 10 uM after 48 hrs by sulforhodamine B assay; conditions: NCI-H460, 48 h, read-out: Activity
[15] = Growth inhibition of human […] cells after 48 hrs by sulforhodamine B assay; procedure, shortened: as §2
CCRF-CEM [16] = assay: Cytotoxicity against human CCRF-CEM cells assessed as cell growth at 1 uM after 48 hrs by sulforhodamine B assay; conditions: read-out: Activity; procedure, shortened: as §1
CAKI-1 = assay: Cytotoxicity against human Caki1 cells assessed as cell growth at 0.01 uM after 48 hrs by sulforhodamine B assay; conditions: CAKI-1, 48 h, read-out: Activity
SW-620 [17] = assay: Cytotoxicity against human SW620 cells assessed as cell growth at 0.01 uM after 48 hrs by sulforhodamine B assay; conditions: SW-620, 48 h, read-out: Activity
A498 [18] = assay: Cytotoxicity against human A498 cells assessed as cell growth at 0.01 uM after 48 hrs by sulforhodamine B assay; conditions: A498, 48 h, read-out: Activity; procedure, shortened: as §1
[19] = Cytotoxicity against human Hs 578T cells assessed as cell growth at 10 uM; conditions: read-out: Activity; procedure, shortened: as §4
[20] = read-out: LC50 (the source's name)

SMILES: COc1cc(C)cc(-c2c(-c3ccnc(-c4ccc(N(C)C)cc4)c3)cnn2CC#N)c1
- growth at 10 µM (ACHN): 16%
- growth at 10 µM (CCRF-CEM [1]): 8%
- GI50 (SW-620 [2]): 39.4 nM
- TGI (SW-620 [2]): > 100000 nM
- CC50 (SW-620 [2]; [20]): > 100000 nM
- growth at 0.1 µM (NCI-H460 [3]): -43%
- growth at 10 µM (BT-549 [4]): -25%
- growth at 1 µM (HOP-62): 31%
- GI50 (PC-3): 52.3 nM
- LC50 (concentration giving 50% net cell kill) (PC-3): > 100000 nM
- TGI (PC-3): > 100000 nM
- growth at 0.001 µM (NCI/ADR-RES): 96%
- growth at 0.001 µM (LOX IMVI [5]): 88%
- growth at 10 µM (NCI-H322M): 58.9%
- growth at 10 µM (BT-549 [6]): -26.5%
- GI50 (UACC-62): 61.9 nM
- TGI (UACC-62): > 100000 nM
- CC50 (UACC-62; [20]): > 100000 nM
- GI50 (M14 [7]): 54.1 nM
- TGI (M14 [7]): 483 nM
- CC50 (M14 [7]; [20]): > 100000 nM
- growth at 10 µM (A498 [8]): 7%
- growth at 1 µM (UACC-257): 29%
- growth at 10 µM (DU-145): 3.17%
- growth at 0.01 µM (NCI-H460 [9]): 35%
- growth at 0.1 µM (SNB-75): 6%
- growth at 10 µM (SR): -6.91%
- growth at 10 µM (Malme-3M): 103%
- growth at 10 µM (OVCAR-8 [10]): 8%
- growth at 10 µM (HCT-15): 9%
- growth at 0.1 µM (M14 [11]): -16%
- growth at 1 µM (LOX IMVI [12]): 12%
- growth at 0.01 µM (OVCAR-8 [13]): 28%
- growth at 0.001 µM (NCI-H522): 96%
- growth at 10 µM (NCI-H460 [14]): -55%
- GI50 [15]: 266 nM
- TGI [15]: 1960 nM
- CC50 [15, 20]: > 100000 nM
- growth at 1 µM (CCRF-CEM [16]): 6%
- growth at 0.01 µM (CAKI-1): -6%
- growth at 0.01 µM (SW-620 [17]): 69%
- growth at 0.01 µM (A498 [18]): 40%
- growth at 10 µM [19]: 30.8%
